In ChEMBL document CHEMBL4680077, “Differentiation of skeletal osteogenic progenitor cells to osteoblasts with 3,4-diarylbenzopyran based amide derivatives: Novel osteogenic agents” (Eur J Med Chem, 2016):
Activity calls are given as the source filed them. No cut-off for these calls is given here.

What was measured:
[1] = test system: Mus musculus; experiment: In vivo osteogenic activity in ovariectomized BALB/c mouse assessed as decrease in serum OCN at 1 to 10 mg/kg, po via gavage administered for 30 days; type: functional, organism-based; details: dose 1-10 mg/kg, time 30.0 day
How it was run: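 Eight-week-old female balb/c mice were ovariectomized and dosed once daily by oral gavage at 1 or 10 mg kg-1 in vehicle (gum acacia in water) for 30 days; sham and Ovx vehicle groups served as controls. Serum CTx and osteocalcin were assayed in duplicate. n = 10 per group; mean ± SEM.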

[2] = Acute toxicity in Swiss albino mouse assessed as relative brain weight at 5 mg/kg, po measured after 7 days (reference value: 1.63 +/- 0.13 %); type: organism-based; details: in vivo, 168 h, time 7 day
[3] = Acute toxicity in Swiss albino mouse assessed as basophil count at 50 mg/kg, po measured after 7 days (reference value: 1.50 +/- 0.29 %); type: organism-based; details: in vivo, 168 h, time 7 day
[4] = test system: Calvarial osteoblast; experiment: Induction of osteoblast differentiation in mouse calvarial osteoblast assessed as increase in mineralization nodules at 1 pM incubated for 15 days by alizarin-red S dye based colorimetric analysis; type: functional, cell-based; details: time 15.0 day
How it was run: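 Calvarial osteoblasts were seeded at 2×10³ cells/well in differentiation medium (10 mM β-glycerophosphate, ascorbic acid) and cultured ± 1 pM with medium changed every 48 h. Cells were fixed in 4% formaldehyde and stained with 40 mM alizarin red S. Dye was extracted in 10% acetic acid at 85 °C, neutralized with ammonium hydroxide and read at 405 nm. n = 3.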

[5] = Acute toxicity in Swiss albino mouse assessed as absolute kidney weight at 50 mg/kg, po measured after 7 days (reference value: 0.29 +/- 0.02 g); type: organism-based; details: in vivo, 168 h, time 7 day
[6] = Acute toxicity in Swiss albino mouse assessed as relative kidney weight at 50 mg/kg, po measured after 7 days (reference value: 1.25 +/- 0.08 %); type: organism-based; details: in vivo, 168 h, time 7 day
[7] = Acute toxicity in Swiss albino mouse assessed as absolute heart weight at 50 mg/kg, po measured after 7 days (reference value: 0.12 g); type: organism-based; details: in vivo, 168 h, time 7 day
[8] = Acute toxicity in Swiss albino mouse assessed as monocyte count at 1000 mg/kg, po measured after 7 days (reference value: 12.58 +/- 2.86 %); type: organism-based; details: in vivo, 168 h, time 7 day
[9] = Acute toxicity in Swiss albino mouse assessed as reduced GSH level at 50 mg/kg, po measured after 7 days (reference value: 18.20 +/- 1.56 ug/mg of protein); type: organism-based; details: in vivo, 168 h, time 7 day
[10] = Acute toxicity in Swiss albino mouse assessed as WBC count per thousand/mm3 at 5 mg/kg, po measured after 7 days (reference value: 6.84 +/- 0.83 /mm3); type: organism-based; details: in vivo, 168 h, time 7 day
[11] = Acute toxicity in Swiss albino mouse assessed as absolute uterus weight at 300 mg/kg, po measured after 7 days (reference value: 0.27+/- 0.07 g); type: organism-based; details: in vivo, 168 h, time 7 day
[12] = Acute toxicity in Swiss albino mouse assessed as absolute lung weight at 50 mg/kg, po measured after 7 days (reference value: 0.16 +/- 0.01 g); type: organism-based; details: in vivo, 168 h, time 7 day
[13] = Acute toxicity in Swiss albino mouse assessed as relative liver weight at 50 mg/kg, po measured after 7 days (reference value: 6.81 +/- 2.14 %); type: organism-based; details: in vivo, 168 h, time 7 day
[14] = test system: Calvarial osteoblast; experiment: Induction of osteoblast differentiation in mouse calvarial osteoblast assessed as increase in ERbeta expression at 1 pM incubated for 48 hrs by Western blot analysis; type: functional, cell-based
How it was run: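 Calvarial osteoblasts at 60–70% confluence were treated ± compound for 48 h, with 100 pM E2 as positive control. Lysates (30 µg protein) were resolved on 10% SDS-PAGE, transferred to PVDF and probed for ER-α and ER-β with HRP secondaries and ECL detection. Bands were quantified by densitometry normalized to β-actin.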

[15] = Acute toxicity in Swiss albino mouse assessed as eosinophil count at 1000 mg/kg, po measured after 7 days (reference value: 6.34 +/- 1.04 %); type: organism-based; details: in vivo, 168 h, time 7 day
[16] = Toxicity in ovariectomized BALB/c mouse assessed as uterine estrogenicity by measuring uterine weights at 1 to 10 mg/kg, po administered for 30 days and measured on day 30; type: organism-based; details: in vivo, 720 h, dose 1-10 mg/kg, time 30 day
How it was run: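 Six-to-eight-week-old balb/c mice (n = 10) were ovariectomized and dosed orally for 30 consecutive days: test agent at 1 or 10 mg kg-1 day-1, or 17β-E2 at 0.01 mg kg-1 day-1. Uterine weights were recorded and compared with the Ovx vehicle group; mean ± SEM.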

[17] = Acute toxicity in Swiss albino mouse assessed as relative uterus weight at 300 mg/kg, po measured after 7 days (reference value: 1.63 +/- 0.71 %); type: organism-based; details: in vivo, 168 h, time 7 day
[18] = Acute toxicity in Swiss albino mouse assessed as relative kidney weight at 300 mg/kg, po measured after 7 days (reference value: 1.25 +/- 0.08 %); type: organism-based; details: in vivo, 168 h, time 7 day
[19] = Acute toxicity in Swiss albino mouse assessed as absolute spleen weight at 300 mg/kg, po measured after 7 days (reference value: 0.17 +/- 0.03 g); type: organism-based; details: in vivo, 168 h, time 7 day
[20] = Acute toxicity in Swiss albino mouse assessed as triglycerides level at 1000 mg/kg, po measured after 7 days (reference value: 58.51 +/- 10.82 mg/dL); type: organism-based; details: in vivo, 168 h, time 7 day
[21] = Acute toxicity in Swiss albino mouse assessed as ALKP level at 1000 mg/kg, po measured after 7 days (reference value: 379.25 +/- 27.08 U/L); type: organism-based; details: in vivo, 168 h, time 7 day
[22] = Acute toxicity in Swiss albino mouse assessed as tissue protein level at 1000 mg/kg, po measured after 7 days (reference value: 0.029 +/- 0.004 mg/ml); type: organism-based; details: in vivo, 168 h, time 7 day
[23] = Acute toxicity in Swiss albino mouse assessed as absolute lung weight at 300 mg/kg, po measured after 7 days (reference value: 0.16 +/- 0.01 g); type: organism-based; details: in vivo, 168 h, time 7 day
[24] = AUC (0 to infinity) in Sprague-Dawley rat at 1 mg/kg, iv measured upto 24 hrs by LC-MS/MS analysis; type: ADME, organism-based; design: route intravenous, dose 1 mg/kg, time <=24; details: in vivo
How it was run: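 Female Sprague-Dawley rats (n = 4 per route), fasted overnight; 1 mg/kg oral (0.25% CMC) or i.v. tail-vein bolus (DMSO-PEG400-ethanol-water). Plasma was sampled to 24 h and assayed by LC-MS/MS (0.5-200 ng/mL). Non-compartmental AUC0-∞ = AUC0-t + Clast/kel; mean ± S.D.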

[25] = test system: Mus musculus; experiment: In vivo osteogenic activity in ovariectomized BALB/c mouse assessed as increase in energy required to break bone at 1 to 10 mg/kg, po via gavage administered for 1 month by TKC Muromachi bone strength testing method; type: functional, organism-based; details: dose 1-10 mg/kg, time 1.0 months
How it was run: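 Ovariectomized balb/c mice were gavaged with 1 or 10 mg kg-1 daily for one month. Bones were then tested on a bone strength tester for energy, stiffness and force to break. Mean ± SEM compared with the Ovx vehicle group.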

[26] = test system: Calvarial osteoblast; experiment: Induction of osteoblast differentiation in mouse calvarial osteoblast assessed as increase in BMP-2 mRNA expression at 1 pM incubated for 48 hrs by qPCR analysis; type: functional, cell-based
How it was run: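 Calvarial osteoblasts were treated at 1 pM for 24 and 48 h. Total RNA was extracted with TRIzol, and cDNA was made from 2 µg RNA. qPCR ran 40 cycles for BMP-2, RUNX-2, OCN and collagen type 1, with normalization to GAPDH. Mean ± SEM of three independent experiments.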

SMILES: CCCCN(C)C(=O)CCCCOc1ccc([C@H]2c3ccc(OC)cc3OC(C)(C)[C@@H]2c2ccccc2)cc1
- Activity [1]: Active
- Activity [2]: 1.46%
- Activity [3]: 0.5%
- Activity [4]: Active
- Activity [5]: 0.26 g
- Activity [6]: 1.09%
- Activity [7]: 0.12 g
- Activity [8]: 12.27%
- Activity [9]: 15 µg/mg
- Activity [10]: 6.1 10^3/mm3
- Activity [11]: 0.33 g
- Activity [12]: 0.2 g
- Activity [13]: 5.17%
- Activity [14]: Active
- Activity [15]: 5.35%
- Activity [16]: Non-Toxic
- Activity [17]: 1.23%
- Activity [18]: 1.14%
- Activity [19]: 0.13 g
- Activity [20]: 92.31 mg/dL
- Activity [21]: 378.12 U/L
- Activity [22]: 0.032 mg/mL
- Activity [23]: 0.17 g
- AUC(0-inf) [24]: 906 ng·h/mL
- Activity [25]: Active
- Activity [26]: Active
